High-throughput results: PubChem, several laboratories
Plk1 PBD FP: blocks phosphopeptide binding to human Plk1 polo box domain; Plk1 PBD phosphopeptide binding, fluorescence polarization; inhibition, %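 (tested at about 20 µM)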; AID 693; actives 0.13% (n = 97,000); P53350; in the data active = inhibition above about 34%, passing the limit was not always enough
PLK1 kinase inh: blocks human PLK1 kinase activity | P53350 | recombinant PLK1 kinase, TR-FRET peptide phosphorylation | inhibition, % at 10 µM | actives 0.53% (n = 97,000) | AID 619;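 active = inhibition of 50% or more in the single-concentration screen; inactive = inhibition below 50%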
LYP act: increases human PTPN22 phosphatase activity. actives 0.11% (n = 96,000). recombinant LYP, DiFMUP fluorescence; 0 = plate median, 100 = signal doubled. activation, % at 2 µM. AID 697. Q9Y2R2;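 active = activation at 2 µM above a set limit, the mean plus 5 SD, cut at about 37% in these data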
Target sequence (Q9Y2R2 whole entry, looked up): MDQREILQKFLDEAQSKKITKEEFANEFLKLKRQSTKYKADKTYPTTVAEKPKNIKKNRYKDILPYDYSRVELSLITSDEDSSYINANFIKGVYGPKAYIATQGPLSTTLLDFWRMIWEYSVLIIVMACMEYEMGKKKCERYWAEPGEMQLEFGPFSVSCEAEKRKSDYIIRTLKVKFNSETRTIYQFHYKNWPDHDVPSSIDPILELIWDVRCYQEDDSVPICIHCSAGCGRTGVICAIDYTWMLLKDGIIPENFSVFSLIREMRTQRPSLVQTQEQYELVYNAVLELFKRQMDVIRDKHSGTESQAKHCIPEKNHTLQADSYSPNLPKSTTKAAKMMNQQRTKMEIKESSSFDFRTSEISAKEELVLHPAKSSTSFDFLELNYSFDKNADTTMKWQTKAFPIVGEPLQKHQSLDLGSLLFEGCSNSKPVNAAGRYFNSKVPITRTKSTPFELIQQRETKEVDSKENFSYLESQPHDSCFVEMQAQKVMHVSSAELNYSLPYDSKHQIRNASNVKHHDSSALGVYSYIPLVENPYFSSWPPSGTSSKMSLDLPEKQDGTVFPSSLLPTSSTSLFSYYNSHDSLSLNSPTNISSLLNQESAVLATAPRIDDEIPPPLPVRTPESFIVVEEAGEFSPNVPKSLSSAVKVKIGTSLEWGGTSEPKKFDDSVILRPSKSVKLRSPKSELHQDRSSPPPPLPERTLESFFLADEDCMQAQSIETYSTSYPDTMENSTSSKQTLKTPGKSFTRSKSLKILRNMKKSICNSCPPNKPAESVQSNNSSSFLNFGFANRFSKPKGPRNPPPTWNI
LYP inh 2: blocks human PTPN22 phosphatase activity; Q9Y2R2; recombinant LYP catalytic domain, DiFMUP fluorescence; inhibition, % at 2 µM; actives 0.21% (n = 96,000); AID 640;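 active = inhibition at 2 µM at or above a set limit, the screen mean plus 3 SD, cut at about 24% in these data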
hDAT+cocaine: human DAT dopamine uptake with cocaine, either direction. Q01959. LLC-PK1 hDAT cells, [14C]-dopamine uptake with cocaine IC80; actives deviate in either direction. B-score at 10 µM. actives 1.3% (n = 110,000). AID 449768;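 active = Z score or B-score, a plate-position-corrected score, falls beyond the plate's 99.7% confidence bounds, in either direction; inactive = both scores lie inside the 99.7% bounds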
HIV Rev-RRE inh: disrupts HIV-1 Rev binding to RRE RNA | P05866 | Rev peptide-RRE RNA binding, FRET | inhibition, % at 8 µM | actives 0.79% (n = 97,000) | AID 704;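 active = inhibition above the screen-wide mean plus 3 SD, cut at about 35% in these data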
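System: Cy5-labelled duplex RRE RNA binding fluorescein-labelled HIV Rev peptide; Signal: fluorescein-to-Cy5 FRET, 480 nm excitation; Also added: labelled Rev peptide; Compound: one concentration, 8 µM nominal; Buffer or medium: HEPES pH 7.5 salt buffer with EDTA; Read-out: % inhibition of FRET ratio versus controls; Schedule: 5 min preincubation and 15 min binding, 25 °C.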
PLK1 inh conf: confirmation of human PLK1 kinase inhibitors. shares compounds with PLK1 kinase inh. recombinant PLK1 kinase, TR-FRET peptide phosphorylation. inhibition, % at 10 µM. actives 20% (n = 210). AID 744;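 active = inhibition at or above 50% in each of two repeat confirmation tests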
Plk1 interf: Plk1 assay compound interference counter-screen hit. shares compounds with PLK1 kinase inh. Plk1 TR-FRET assay interference, compound added post-reaction. inhibition (interference), % at 10 µM. 210 tested, under 10 active. AID 756;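 active = both duplicate runs show 50% or greater inhibition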
Redox H2O2 DR: generates H2O2 by redox cycling, flagging false Plk1 PBD hits | shares compounds with Plk1 PBD FP | redox cycling H2O2 generation, DTT, counter-screen | EC50, µM | 120 tested, under 10 active | AID 876
LYP act confirm: confirmation of human LYP phosphatase activators; shares compounds with LYP act; Recombinant LYP, DIFMUP fluorescence, activation; zero set by plate's median compound well; activation, % at 2 µM; 100 tested, under 10 active; AID 1031
Of the large screens only hits and unclear results are named; the others gave an inactive call (follow-up assays come after a bar, where shown). A selection: hits, their analogues and other compounds. The true share with any hit is near 2.7%. Unless noted, no rule for the calls is given here.

Nc1nc(Nc2ccccc2)nc2c1ncn2[C@@H]1O[C@H](CO)[C@@H](O)[C@H]1O	none (no result: Plk1 PBD FP, PLK1 kinase inh, LYP act, LYP inh 2, HIV Rev-RRE inh)
CCCc1nn(C)c2c1C(c1ccncc1)C(C#N)=C(N)O2 (stereo not given)	LYP act 57 | LYP act confirm inactive
Nc1nc(N2CCN(C(=O)c3ccco3)CC2)nc2ccccc12	none
O=C(O)CCC(=O)Nc1ccccc1C(=O)NC1CCCCC1	none
CC(=O)Nc1ccc(C(=O)CSc2ncn(-c3ccccc3)n2)cc1	PLK1 kinase inh 84 | PLK1 inh conf inactive | Plk1 interf inactive
COc1cc(C(=O)NCCN2CCOCC2)cc(OC)c1OC	none
Cc1ccc(-c2[nH]nc(N)c2N=Nc2cccc(Cl)c2C)cc1	none
OCCN1CCN(c2ncnc3ccc(Br)cc23)CC1	PLK1 kinase inh 79.3 (no result: LYP act, LYP inh 2) | PLK1 inh conf inactive | Plk1 interf inactive
CCc1nc2n[nH]c(N)c2c2c1CSC(C)(C)C2	PLK1 kinase inh 76.5 | PLK1 inh conf 72.5 | Plk1 interf inactive
COC(=O)c1ccc(NC(=S)NC2CCCCC2)cc1	LYP act 38 | LYP act confirm inactive
COCCn1c(SCC(=O)Nc2cc(C)on2)nnc1-c1c[nH]c2ccccc12	PLK1 kinase inh 71 (no result: LYP act, LYP inh 2) | PLK1 inh conf inactive | Plk1 interf inactive
O=[n+]1c2c(n([O-])c3cc(F)ccc31)CCCC2	none
CC(C)(C)Nc1nc(C(N)=O)nc(N2CCOCC2)n1	none
Cc1cc(NC(=O)CSc2nnc(-c3c[nH]c4ccccc34)n2C)no1	none (no result: Plk1 PBD FP, PLK1 kinase inh, LYP act, LYP inh 2, HIV Rev-RRE inh)
O=C(COc1ccccc1C(=O)N/N=C\c1ccc(O)c(O)c1)N/N=C/c1ccc(O)c(O)c1	PLK1 kinase inh 86, LYP inh 2 32 (no result: hDAT+cocaine) | PLK1 inh conf 72 | Plk1 interf 69
O=C(Nc1nc2ccccc2s1)c1cc2c(s1)-c1ccccc1OC2	Plk1 PBD FP 52.8 | Redox H2O2 DR inactive
CC1Cn2c(nnc2-c2cc3ccccc3cc2O)S1 (stereo not given)	Plk1 PBD FP 57 | Redox H2O2 DR inactive
CC1CCN(c2ncnc3nc[nH]c23)CC1	PLK1 kinase inh 80.7, LYP act 42.0 | PLK1 inh conf 74.0 | Plk1 interf inactive | LYP act confirm inactive
Cc1ccc(C)c(N2CCN(S(=O)(=O)c3c(C)noc3/C=C/N(C)C)CC2)c1	none
COc1cc(C2C(C(=O)OC(C)C)=C(C)Nc3ncnn32)cc(OC)c1OC (stereo not given)	PLK1 kinase inh 81 (no result: LYP act, LYP inh 2) | PLK1 inh conf inactive | Plk1 interf inactive
O=c1[nH]cnc2cc(-c3ccccc3)sc12	PLK1 kinase inh 79.6 | PLK1 inh conf 72.6 | Plk1 interf inactive
CCCCCC(=O)Nc1cccc(C2=NOC3(C2)C[C@H](C(N)=O)N(C(=O)c2ccccc2)C3)c1 (stereo not given in full)	none (no result: Plk1 PBD FP, PLK1 kinase inh, LYP act, LYP inh 2, HIV Rev-RRE inh)
O=C(c1ccco1)N1CCN(c2ncccn2)CC1	PLK1 kinase inh 75.8 (no result: LYP act, LYP inh 2) | PLK1 inh conf inactive | Plk1 interf inactive
CCc1ccccc1NC(=O)Cn1nc(C(F)(F)F)cc1C1CC1	none
COc1ccc(C(=O)N2CCc3cc(OC)c(OC)cc3C2c2cccc([N+](=O)[O-])c2)cc1OC (stereo not given)	LYP act 39 | LYP act confirm inactive
COc1ccc(OCC(O)CN2CCCCC2)cc1 (stereo not given)	none
COC(=O)CSc1nc2cc(OC)ccc2cc1C#N	PLK1 kinase inh 87 | PLK1 inh conf inactive | Plk1 interf inactive
OCCN1CCN(C(=S)c2ccc(Br)cc2)CC1	none (no result: hDAT+cocaine)
CN=C(Nc1ccccc1)SC1CC(=O)N(c2ccc(C(=O)OC)cc2)C1=O (stereo not given)	none
Cc1ccc2c(c1)C(c1ccccc1)N(C(=O)C(C)C)CC(=O)N2 (stereo not given)	PLK1 kinase inh 70.7 (no result: LYP act, LYP inh 2) | PLK1 inh conf inactive | Plk1 interf inactive
COc1ccc(OC)c(N2Cc3cc(C)c(C)cc3C2)c1	none
CCc1cc(=O)oc2cc(OCC(=O)N(CC)CC)c(Cl)cc12	PLK1 kinase inh 71.7 (no result: LYP act, LYP inh 2) | PLK1 inh conf inactive | Plk1 interf inactive
O=C(CSc1ncn[nH]1)NCCCc1ccccc1	none
COc1cc(C(=O)Nc2ccc(Br)cc2C(=O)c2cc(OC)c(OC)c(OC)c2)cc(OC)c1OC	none
Cc1cccc(NC(=O)C2CCCN2C(=O)Oc2ccccc2)c1C (stereo not given)	none
CC1CCN(CC(O)COc2cccc(F)c2)CC1 (stereo not given)	PLK1 kinase inh 74 (no result: LYP act, LYP inh 2) | PLK1 inh conf inactive | Plk1 interf inactive
O=C(c1ccc(N2C(=O)CCC2=O)cc1)N1CCN(c2ccccc2)CC1	none
Cc1cccc(NC(=O)CSc2nnc(Cn3cnc4ccccc43)o2)c1	LYP act 38 | LYP act confirm inactive
NC1=CC(=O)c2cccc3cccc1c23	PLK1 kinase inh 78, HIV Rev-RRE inh 56 | PLK1 inh conf inactive | Plk1 interf inactive
Cc1ccc(CSCC(=O)N2CCN(c3ccc(F)cc3)CC2)cc1	PLK1 kinase inh 108.7 | PLK1 inh conf inactive | Plk1 interf inactive
O=C(c1ccc(F)cc1)N1CCN(c2cc(N3CCCCC3)c(F)cc2[N+](=O)[O-])CC1	none
CCOc1cc(C2NC(=O)NC(C)=C2C(C)=O)cc(Cl)c1OCC(=O)O (stereo not given)	none
COc1ccccc1NC(=O)Cc1noc(CSc2nnc(C)s2)n1	LYP act 46 | LYP act confirm inactive
O=C(Nc1cccnc1)c1cccnc1Cl	LYP act 38 | LYP act confirm inactive
Cn1c(=O)c2c(SCc3cccnc3)nc(CC(C)(C)C)nc2n(C)c1=O	PLK1 kinase inh 73 (no result: LYP act, LYP inh 2) | PLK1 inh conf inactive | Plk1 interf inactive
CC(Sc1ccc(Cl)cc1)C(=O)NCc1cccnc1 (stereo not given)	LYP act 37 | LYP act confirm inactive
CCCC(C(=O)NCc1ccco1)N(C(=O)CNS(=O)(=O)c1ccccc1)c1ccccc1OC (stereo not given)	none
Cc1ccc(CC2CC(=O)N(c3cc(C)on3)C2=O)cc1 (stereo not given)	PLK1 kinase inh 70 (no result: LYP act, LYP inh 2) | PLK1 inh conf inactive | Plk1 interf inactive
